The text below walks through data of PubChem BioAssay.

A short description of experiment [1]: Her2 expression decrease, cell viability multiplex – SKBR3 breast tumor cells, AlphaScreen, ATP viability, primary screen (AID 461).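 On Her2 level: lower value means less Her2 protein in the cells.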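 On viability: percent of carrier control wells set as 100% viability.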 Conditions: SKBR3 Her2 protein level, 18-24 h, measured here: SKBR3 viability, ATP luminescence, at 10 µM.
In experiment [2] the target is Receptor tyrosine-protein kinase erbB-2 (Homo sapiens) (UniProt P04626). The description is as above. The conditions noted are these: 18-24 h, at 10 µM, stronger effect = lower value.
A short description of experiment [3]: reduced viability of SK-BR-3 breast cancer cells – cell-based, 24 h, human, pilot screen (AID 572;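 active means viability at or below 10% of carrier control in both of two separate runs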;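 further: compound exposure lasted between 18 and 24 h rather than exactly 24 h; 100% = carrier-treated control wells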). Conditions: SK-BR-3 viability, CellTiter-Glo luminescence, at 10 µM, stronger effect = lower value.
The nature of experiment [4]: HUVEC growth inhibition – cell-based, human, primary screen (AID 575;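 active means viability at or below 30% in both replicate assays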;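 further: 100% = median of untreated cell wells with 0.1% DMSO on each plate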). Conditions: HUVEC proliferation, CellTiter-Glo luminescence, 72 h; at 10 µM; stronger effect = lower value. An outline of the steps: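 Material: primary human umbilical vein endothelial cells / Schedule: 72 h exposure, 37 °C, 5% CO2, 30 min RT equilibration / Signal: ATP-based CellTiter-Glo luminescent read / Read-out basis: percent of median DMSO-control luminescence / Control set: 32 DMSO-only cell-control wells (high), 32 MePR drug-control wells (low) per plate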
(ATP-based viability assays read luminescence as a measure of living cells.)

Experiment [5] in a line: H69AR cell proliferation blockers – human, duplicate replicates, primary screen (AID 580;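 active means viability at or under a set limit in both replicates, limit being median viability minus 3 SD, cut at about 48% in these data, passing the limit was not always enough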;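 further: 100% = mean luminescence of untreated wells and 0% = no signal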). The conditions noted are these: H69AR lung tumor cells viability, ATP luminescence, 72 h; at 10 µM; stronger effect = lower value.
A short description of experiment [6]: MRP1 drug-resistance reversers in H69AR cells – cell-based, doxorubicin co-treatment, pilot screen (AID 601;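 active means viability loss from added drug above about 55%, and viability with drug at most 40%, in both replicates, limit read from the data, passing the limit was not always enough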). The conditions noted are these: CellTiter-Glo, 72 h, at 10 µM; for differential viability (reversal): stronger effect = higher value.
The nature of experiment [7]: yeast transport mutant growth inhibition pilot in 384-well plates, post-Golgi transport modulator project (AID 636; in the data active means inhibition above about 31%). The conditions noted are these: absorbance 615 nm, about 18 h, stronger effect = higher value.
A short description of experiment [8]: growth suppression of yeast trafficking mutant, preliminary HTS, modulators of trafficking downstream of Golgi apparatus project, 1536-format plate, OD 615 nm (AID 637; in the data active means inhibition above about 30%). Conditions: yeast transport mutant growth, absorbance 615 nm, 18 h; stronger effect = higher value.
The mark [9] stands for this setting: H69AR cells + 2 uM doxorubicin, measured here: viability with 2 uM doxorubicin, stronger effect = lower value.
Where [10] appears, read: H69AR cells, compound alone cytotoxicity.

The source made the active and inactive calls.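 How the source made its calls, unless noted: active means Her2 level under about 52% in both replicate screens, with viability over 70% of control (limit read from the data); inconclusive means Her2 under the limit in one screen only, or viability under 70%; inactive means Her2 level above the set limit.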

Sequence of Receptor tyrosine-protein kinase erbB-2 (Homo sapiens) (P04626 whole entry, looked up): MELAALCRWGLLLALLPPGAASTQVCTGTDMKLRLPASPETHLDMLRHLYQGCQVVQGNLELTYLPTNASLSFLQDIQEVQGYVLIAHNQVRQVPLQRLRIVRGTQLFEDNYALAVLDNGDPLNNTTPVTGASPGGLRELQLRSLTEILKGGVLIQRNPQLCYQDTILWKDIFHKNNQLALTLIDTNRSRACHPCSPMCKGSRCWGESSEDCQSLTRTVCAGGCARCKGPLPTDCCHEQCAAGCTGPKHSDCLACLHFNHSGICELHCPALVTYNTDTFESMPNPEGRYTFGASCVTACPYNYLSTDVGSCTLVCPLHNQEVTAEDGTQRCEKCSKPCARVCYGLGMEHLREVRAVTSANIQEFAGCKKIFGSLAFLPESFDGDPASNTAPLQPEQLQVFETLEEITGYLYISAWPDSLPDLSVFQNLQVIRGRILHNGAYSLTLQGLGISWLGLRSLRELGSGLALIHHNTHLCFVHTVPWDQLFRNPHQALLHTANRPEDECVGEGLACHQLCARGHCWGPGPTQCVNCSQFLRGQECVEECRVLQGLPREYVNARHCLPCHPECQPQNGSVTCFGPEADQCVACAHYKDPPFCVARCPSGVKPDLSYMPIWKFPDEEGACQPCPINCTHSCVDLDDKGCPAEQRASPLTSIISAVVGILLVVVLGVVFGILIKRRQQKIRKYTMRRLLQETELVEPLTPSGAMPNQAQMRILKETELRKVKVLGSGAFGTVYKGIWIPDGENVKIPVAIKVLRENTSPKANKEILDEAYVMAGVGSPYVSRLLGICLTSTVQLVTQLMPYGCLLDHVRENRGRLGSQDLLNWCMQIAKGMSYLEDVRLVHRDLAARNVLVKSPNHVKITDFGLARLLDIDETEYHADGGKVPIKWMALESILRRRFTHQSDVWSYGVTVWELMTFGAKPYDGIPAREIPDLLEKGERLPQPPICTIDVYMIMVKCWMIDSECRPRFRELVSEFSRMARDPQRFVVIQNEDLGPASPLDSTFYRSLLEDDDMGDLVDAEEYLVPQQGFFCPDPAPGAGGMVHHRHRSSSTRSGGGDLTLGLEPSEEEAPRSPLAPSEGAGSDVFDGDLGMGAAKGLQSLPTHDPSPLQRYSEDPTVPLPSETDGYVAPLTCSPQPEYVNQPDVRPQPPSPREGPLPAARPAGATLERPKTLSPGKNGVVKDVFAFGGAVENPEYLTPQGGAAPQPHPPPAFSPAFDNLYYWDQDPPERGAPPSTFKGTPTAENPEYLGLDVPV

One may read the viability as a read-out of living cells in per cent, often relative to untreated cells. Broadly, the inhibition is the relative decrease from the control value, in per cent. For the molecule `COC(=O)c1ccc(C)c(NS(=O)(=O)c2ccc3c(c2)OCCO3)c1`, the viability in experiment [1] is 87.5%; in experiment [3], 87.5% (inactive); in experiment [4], 49.2% (inactive); in experiment [5], 35% (active); in experiment [6] (setting [9]) it was 72%; in experiment [6] (setting [10]), 35%. Besides, the Her2 level in experiment [2] is 74% (inactive). In addition, in experiment [6] (H69AR cells + 2 uM doxorubicin), the differential viability (reversal) was -37% (inactive). The inhibition was 1.54% (inactive) in experiment [7] and -3.67% (inactive) in experiment [8].
Take `Fc1ccc(C(c2nnnn2Cc2ccco2)N2CCN(C3CCCCC3)CC2)cc1` (stereo not given): the viability is 67% in experiment [1]; 67% (inactive) in experiment [3]; 92.5% (inactive) in experiment [4]; 94.1% (inactive) in experiment [5]; 88.5% in experiment [6] (setting [9]); 94.1% in experiment [6] (setting [10]). In addition, the Her2 level in experiment [2] is 86.5% (inactive). Also, the differential viability (reversal) in experiment [6] (H69AR cells + 2 uM doxorubicin) is 5.67% (inactive). Also, the values for the inhibition in experiment [7] and in experiment [8] were 2% (inactive) and 21.9% (inactive), respectively.
Take `C(=N\n1cnnc1)/c1cccnc1`: the viability was 87.5% in experiment [1]; 87.5% (inactive) in experiment [3]; 105% (inactive) in experiment [4]; 98.6% (inactive) in experiment [5]; 88.8% in experiment [6] (setting [9]); 98.6% in experiment [6] (setting [10]). Also, in experiment [2], the Her2 level was 107% (inactive). Moreover, the differential viability (reversal) in experiment [6] (H69AR cells + 2 uM doxorubicin) was 9.86% (inactive). Further, the inhibition is 4.34% (inactive) in experiment [7] and 0.36% (inactive) in experiment [8].
On to `Cc1nnc(SCc2cn3ccsc3n2)n(N)c1=O`, for which the viability in experiment [1] is 95.5%; in experiment [3] it was 95.5% (inactive); in experiment [4], 95% (inactive); in experiment [5], 86.5% (inactive); in experiment [6] (setting [9]), 90.7%; in experiment [6] (setting [10]), 86.5%. Moreover, the Her2 level in experiment [2] is 81.5% (inactive). For the same molecule, the differential viability (reversal) in experiment [6] (H69AR cells + 2 uM doxorubicin) is -4.16% (inactive). Besides, the inhibition in experiment [7] is 0.26% (inactive); in experiment [8], 21.3% (inactive).
With `C=CCn1cnc2c(NCc3ccccc3)ncnc21`, the viability in experiment [1] is 85.5%; in experiment [3], 85.5% (inactive); in experiment [4], 96.9% (inactive); in experiment [5] it was 97.1% (inactive); in experiment [6] (setting [9]), 100%; in experiment [6] (setting [10]) it was 97.1%. The Her2 level in experiment [2] is 94% (inactive). Also, the differential viability (reversal) in experiment [6] (H69AR cells + 2 uM doxorubicin) is -3.4% (inactive). For the same molecule, the values for the inhibition in experiment [7] and in experiment [8] were 1.71% (inactive) and -7.9% (inactive), respectively.
As to `CC(C)(C)c1cc(C(=O)O)nn1-c1ccccc1`, the viability in experiment [1] was 112%; in experiment [3], 112% (inactive); in experiment [4], 98.1% (inactive); in experiment [5], 92.2% (inactive); in experiment [6] (setting [9]) it was 87.1%; in experiment [6] (setting [10]) it was 92.2%. Besides, the Her2 level in experiment [2] was 92% (inactive). Also, in experiment [6] (H69AR cells + 2 uM doxorubicin), the differential viability (reversal) was 5.08% (inactive). The inhibition was -4.47% (inactive) in experiment [7] and -2.54% (inactive) in experiment [8].
With `Cc1ccc(NC(=O)c2ccccc2O)cc1`, the viability in experiment [1] was 93.5%; in experiment [3] it was 93.5% (inactive); in experiment [4], 86.9% (inactive); in experiment [5] it was 89.2% (inactive); in experiment [6] (setting [9]) it was 89.4%; in experiment [6] (setting [10]), 89.2%. Besides, the Her2 level in experiment [2] was 87.5% (inactive). Further, the differential viability (reversal) in experiment [6] (H69AR cells + 2 uM doxorubicin) is -0.22% (inactive). The inhibition in experiment [7] was -1.49% (inactive); in experiment [8], -2.7% (inactive).
For the molecule `COc1cccc(C(=O)NCc2nnc(SCC(=O)Nc3nccs3)n2-c2ccccc2)c1`, the viability in experiment [1] is 101%; in experiment [3], 101% (inactive); in experiment [4], 92.9% (inactive); in experiment [5], 97.9% (inactive); in experiment [6] (setting [9]), 101%; in experiment [6] (setting [10]), 97.9%. Besides, the Her2 level in experiment [2] was 108% (inactive). Besides, the differential viability (reversal) in experiment [6] (H69AR cells + 2 uM doxorubicin) was -3.27% (inactive). In addition, the inhibition is -2.18% (inactive) in experiment [7] and 1.17% (inactive) in experiment [8].
`Cc1ccc(-c2cc(C(F)(F)F)n3ncc(C(=O)O)c3n2)cc1`: the viability is 91% in experiment [1]; 91% (inactive) in experiment [3]; 113% (inactive) in experiment [4]; 99.7% (inactive) in experiment [5]; 92.4% in experiment [6] (setting [9]); 99.7% in experiment [6] (setting [10]). Also, in experiment [2], the Her2 level is 90.5% (inactive). The differential viability (reversal) in experiment [6] (H69AR cells + 2 uM doxorubicin) was 7.33% (inactive). Also, the inhibition in experiment [7] is -7.87% (inactive); in experiment [8] it was 0.48% (inactive).
In the case of `Cc1ccc(C)c(S(=O)(=O)NCc2cccnc2)c1`, the viability is 92% in experiment [1]; 92% (inactive) in experiment [3]; 108% (inactive) in experiment [4]; 92.8% (inactive) in experiment [5]; 91.5% in experiment [6] (setting [9]); 92.8% in experiment [6] (setting [10]). The Her2 level in experiment [2] is 87.5% (inactive). The differential viability (reversal) in experiment [6] (H69AR cells + 2 uM doxorubicin) was 1.22% (inactive). Moreover, the results for the inhibition in experiment [7] and in experiment [8] were -5.33% (inactive) and -6.19% (inactive), respectively.
Take `CC(C)(C)n1ncc2c(=O)n(CC(=O)c3ccccc3)cnc21`: the viability in experiment [1] is 95%; in experiment [3], 95% (inactive); in experiment [4], 80.2% (inactive); in experiment [5] it was 84.2% (inactive); in experiment [6] (setting [9]) it was 86.9%; in experiment [6] (setting [10]) it was 84.2%. Besides, the Her2 level in experiment [2] was 84% (inactive). Further, the differential viability (reversal) in experiment [6] (H69AR cells + 2 uM doxorubicin) is -2.76% (inactive). Moreover, the inhibition in experiment [7] was -0.39% (inactive); in experiment [8] it was -3.23% (inactive).
Regarding `CC1(C)Cc2noc(N)c2C(C)(C)N1OC(=O)c1ccco1`, the viability is 118% in experiment [1]; 118% (inactive) in experiment [3]; 93.1% (inactive) in experiment [4]; 94.5% (inactive) in experiment [5]; 91.7% in experiment [6] (setting [9]); 94.5% in experiment [6] (setting [10]). In experiment [2], the Her2 level is 82.5% (inactive). In experiment [6] (H69AR cells + 2 uM doxorubicin), the differential viability (reversal) is 2.83% (inactive). The inhibition in experiment [7] was -3.55% (inactive); in experiment [8], 3.81% (inactive).
For `COC(=O)c1cc(Br)c(=O)n(CCC2=CCCCC2)c1`, the viability in experiment [1] was 81.5%; in experiment [3], 81.5% (inactive); in experiment [4], 92.5% (inactive); in experiment [5], 89.9% (inactive); in experiment [6] (setting [9]), 88.4%; in experiment [6] (setting [10]) it was 89.9%. Besides, the Her2 level in experiment [2] is 99.5% (inactive). Also, in experiment [6] (H69AR cells + 2 uM doxorubicin), the differential viability (reversal) was 1.54% (inactive). In addition, the inhibition in experiment [7] was -0.27% (inactive); in experiment [8] it was 6.89% (inactive).
As to `O=C(CCn1c(=S)[nH]c2cc3c(cc2c1=O)OCO3)N1CCN(C2CCCCC2)CC1`, the viability is 90.5% in experiment [1]; 90.5% (inactive) in experiment [3]; 93.8% (inactive) in experiment [4]; 90% (inactive) in experiment [5]; 92.8% in experiment [6] (setting [9]); 90% in experiment [6] (setting [10]). In addition, the Her2 level in experiment [2] was 82.5% (inactive). Besides, the differential viability (reversal) in experiment [6] (H69AR cells + 2 uM doxorubicin) was -2.85% (inactive). Also, the values for the inhibition in experiment [7] and in experiment [8] were -5.54% (inactive) and -0.66% (inactive), respectively.
Consider `COc1ccc2nc(NC(=O)C(NS(=O)(=O)c3cccs3)C(C)C)sc2c1` (stereo not given), for which the viability in experiment [1] is 90.5%; in experiment [3], 90.5% (inactive); in experiment [4] it was 70.7% (inactive); in experiment [5], 92.7% (inactive); in experiment [6] (setting [9]) it was 86.9%; in experiment [6] (setting [10]) it was 92.7%. Further, in experiment [2], the Her2 level was 77% (inactive). Moreover, in experiment [6] (H69AR cells + 2 uM doxorubicin), the differential viability (reversal) was 5.86% (inactive). The inhibition is -2.5% (inactive) in experiment [7] and -5.64% (inactive) in experiment [8].
Turning to `COc1cccc(-c2nnc(SCC(=O)N3CCCc4ccccc43)o2)c1`, the viability in experiment [1] was 93.5%; in experiment [3], 93.5% (inactive); in experiment [4] it was 60.4% (inactive); in experiment [5] it was 90.6% (inactive); in experiment [6] (setting [9]), 85.8%; in experiment [6] (setting [10]) it was 90.6%. In addition, the Her2 level in experiment [2] was 87.5% (inactive). Besides, the differential viability (reversal) in experiment [6] (H69AR cells + 2 uM doxorubicin) was 4.79% (inactive). The inhibition in experiment [7] was -4.61% (inactive); in experiment [8], -3.33% (inactive).
